This is a sample that favours compounds with a hit; in the whole collection about 3.4% have one here.
PHOSPHO1 block – blocks human PHOSPHO1 phosphatase activity; Q8TCT1; recombinant PHOSPHO1, absorbance phosphatase assay; actives 1.1% (n = 290,000); inhibition, % at 13.3 µM; AID 1565; in the data active = inhibition above about 60%
RanGTP-Imp inh – inhibitors of RanGTP-importin-beta interaction, primary screen, biochemical, FRET, CFP-Ran, YFP-importin-beta, homogeneous; cell-free CFP-Ran/YFP-importin-beta FRET ratio; inhibition, % (no concentration beside the values); actives 1.1% (n = 300,000); AID 2216;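 active = more than half of the replicate wells show a fall in the fluorescence ratio signal beyond about 16%, limit read from the data, passing the limit was not always enough; inconclusive = exactly half of the replicate wells pass the set limit; inactive = fewer than half of replicates pass the limit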;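 note: 0% = DMSO wells and 100% = Ran loaded with GDP instead of GTP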
HMGR II inh – E. faecalis class II HMG-CoA reductase inhibition; purified E. faecalis HMGR, NADPH absorbance 340 nm kinetic; inhibition, % at 10 µM; actives 0.41% (n = 190,000);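 active = inhibition above a set limit, the median over all tested compounds plus 3 SD, cut at about 9.5% in these data; inconclusive = no clear call, values can overlap the other calls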;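 note: enzyme runs in reverse so mevalonate oxidation gives rising NADPH absorbance; 0% = complete reaction with DMSO and 100% = background rate lacking mevalonate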
Runt-SMMHC FRET – Runt domain-CBFb-SMMHC interaction inhibition | Q01196+Q13951 | Cerulean-Runt/Venus-CBFb-SMMHC FRET ratio 530/480, 1 h | inhibition, % at 20 µM | actives 0.74% (n = 220,000);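 active = mean inhibition across duplicate retests at 20 µM reaching about 50%, limit read from the data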;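 note: 0% = DMSO wells and 100% = wells with excess untagged CBFb-SMMHC; inhibitors lower the FRET ratio by blocking Runt binding to CBFb-SMMHC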
Wee1 stabilizer – human Wee1 degradation inhibition, primary screen | HeLa Luc-Wee1K328M stability, luciferase luminescence; 100% = proteasome inhibitor MG132 effect | actives 1.2% (n = 220,000) | AID 1321 | reporter increase, % at 5 µM;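 active = activation above the mean of all tested compounds plus 3 SD, set per screening run, cut at about 8.8% in these data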;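 note: cells exposed to compound for 20 h before luminescence read; 0% = DMSO alone and 100% = MG132 at 30 µM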
Runt-CBFb FRET – inhibitors of human RUNX1 Runt domain binding to CBFb. Q01196+Q13951. actives 0.46% (n = 220,000). Cerulean-Runt/Venus-CBFb FRET ratio 530/480, 1 h. inhibition, % at 20 µM;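 active = inhibition over about 50% at 20 µM in the single-dose screen, limit read from the data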;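 note: 0% = DMSO wells and 100% = excess unlabeled CBFb competitor control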
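Measured by: fluorescence energy transfer, 422 nm excitation, 530/480 nm emission; Assay system: Cerulean-Runt domain; Medium: Tris pH 7.5 buffer with BSA; Measure: loss of energy transfer signal; Controls: 5 µM unlabeled CBFb as full-inhibition high control; Incubation: protein complex preformed 1 h, compound exposure 1 h, room temperature, dark.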
* marks the source's active call; other numbers are inactive results; ? = inconclusive; · = not tested or not shown.

SMILES | PHOSPHO1 block | RanGTP-Imp inh | HMGR II inh | Runt-SMMHC FRET | Wee1 stabilizer | Runt-CBFb FRET
COc1cc(/C=C/C(=O)O)cc(S(=O)(=O)NCCCO)c1OC | 2 | -1 | -8 | 1 | -2 | -1
O=C(O)c1ccc(-c2nnc(-c3cccc(Br)c3)o2)cc1 | 24 | 2 | · | · | · | ·
Cc1ccc(C)c(N2CCN(C(=O)c3ccc(N4CCOCC4)c([N+](=O)[O-])c3)CC2)c1 | 24 | 4 | · | · | · | ·
Cc1nn(Cc2ccc(Cl)cc2)c2sc(C(=O)OCC(N)=O)cc12 | 5 | 7 | 0 | 2 | -1 | 2
COc1cc(NC(=S)NCc2ccco2)cc(OC)c1OC | -4 | ? | -1 | 5 | 2 | 7
O=C(O)/C(CC(=O)c1ccc(Cl)cc1)=N/Nc1ccc([N+](=O)[O-])cc1[N+](=O)[O-] | 7 | -1 | · | · | · | ·
Cc1ccc(C2C3CN(C(C)C)CC=C3C(C#N)=C(N)C2(C#N)C#N)cc1 (stereo unspecified) | 24 | 63* | -5 | 63* | · | 81*
CCCCCOC(=O)CSc1nc2c(c(=O)[nH]c(=O)n2C)n1CCc1ccccc1 | 30 | 1 | 4 | 0 | 9.9* | 4
COc1cc(N=c2ssnc2Cl)c(OC)cc1Cl | 91* | 1 | -2 | 40 | -1 | 34
CCOC(=O)c1c(NC(=O)CSc2nnc(C)s2)sc2c1CCN(C)C2 | -10 | 27* | -7 | 135* | -2 | 79*
COc1cccc(NC(=O)c2ccc3c(c2)C(=O)N(CC2CCCO2)C3=O)c1 (stereo unspecified) | 32 | 10 | · | · | · | ·
Cc1cccn2c(=O)c(/C=C(\C#N)C(=O)NC3CCS(=O)(=O)C3)c(Oc3ccccc3Cl)nc12 (stereo unspecified) | 44 | 160* | · | · | · | ·
Cc1n[nH]c(C)c1CN(C)C(=O)C1CCC(=O)N(CC2CCCCC2)C1 (stereo unspecified) | 45 | 4 | · | · | · | ·
Nc1ccccc1SCC(=O)Nc1cccc2ccccc12 | 14 | -2 | · | · | · | ·
Cc1nc2nc(-c3cccs3)cn2nc1C | 31 | 57* | 2 | -105 | -2 | -4
Cc1ccc2nc3c(cc(C(=O)NCc4cccnc4)c(=N)n3C(C)C)c(=O)n2c1 | 1 | · | · | 39 | · | 13
O=C(Nc1cccc(-c2cn3c(n2)SCC3)c1)c1ccc2c(c1)OCO2 | -37 | -4 | 4 | 0 | 3 | 1
COc1cccc(-c2nc(=S)c3c(o2)CCCC3)c1 | 61* | 3 | 0 | 11 | 5 | 11
O=C(N/N=C/c1ccc(Cl)cc1Cl)c1cccc(F)c1 | 30 | 0 | -7 | -4 | 1 | 0
O=C(NCc1n[nH]c(=S)n1-c1ccc(F)cc1)c1ccc(S(=O)(=O)N2CCCC2)cc1 | 96* | ? | 0 | 8 | 2 | 9
COCCNS(=O)(=O)c1cc(OC)c(Cl)cc1Cl | -4 | -1 | -5 | 1 | 0 | 1
O=C(Cc1cc(=O)oc2cc(O)ccc12)NC(Cc1ccc(Cl)cc1)C(=O)O (stereo unspecified) | 44 | 50* | · | · | · | ·
COc1ccc(Nc2nc3ccccc3c(=O)s2)c(OC)c1 | 16 | 1 | -1 | 3 | 1 | -3
N#CC1=C(N)Oc2cc(O)ccc2C1c1cccs1 (stereo unspecified) | -18 | 1 | 1 | -53 | 3 | -16
CCn1cc(CN2CCc3c([nH]c4ccccc34)C2c2cccc(O)c2)c(C)n1 (stereo unspecified) | 64* | 1 | -1 | 8 | 7 | 2
SMILES | PHOSPHO1 block | RanGTP-Imp inh | HMGR II inh | Runt-SMMHC FRET | Wee1 stabilizer | Runt-CBFb FRET
CN(C)S(=O)(=O)c1cccc(NC(=S)N/N=C/c2cc(Br)ccc2O)c1 | 0 | 5 | · | 81* | 3 | 3
Cc1cc(C)c(C#N)c(Cl)n1 | -12 | 1 | -5 | 3 | 1 | 3
O=C(O)c1cc2nc(-c3cccs3)cc(C(F)(F)F)n2n1 | 18 | ? | -1 | -10 | -2 | 1
C=CCOc1ccc(/C=C(\C#N)C(=O)Nc2ccccn2)cc1 | 32 | 17* | · | · | · | ·
CC(C)(Oc1ccc(Cl)cc1)C(=O)Nc1c2c(nn1C(C)(C)C)CS(=O)(=O)C2 | · | 1 | · | · | · | ·
CC(Nc1ncnc2sccc12)c1ccccc1 (stereo unspecified) | 27 | 28* | · | · | · | ·

Source: PubChem (several laboratories)
